# Measured values: ChEMBL document CHEMBL1156107, “Synthesis of new alkylaminooxysterols with potent cell differentiating activities: identification of leads for the treatment of cancer and neurodegenerative diseases” (J Med Chem, 2009)
# Calls of active or inactive are those of the source. No cut-off for these calls is given here.
# Key:
# [1] = tested on: P19; experiment: Cytotoxicity against mouse P19 cells after 3 days by trypan blue exclusion assay; type: functional, cell-based
# Summary of the method: (§1)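 U937 and P19 cells treated with compound. Cell death scored by trypan blue exclusion, with cells scraped, suspended in 0.25% w/v trypan blue in PBS and counted in a Malassez cell. IC50 is the concentration giving 50% cytotoxicity.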
# [2] = tested on: P19; experiment: Induction of dendrite out growth in IL-4/GMCSF-stimulated mouse P19 cells assessed as dendrite length at 100 nM after 48 hrs by light microscopy; type: functional
# [3] = tested on: U-937; experiment: Induction of dendrite out growth in IL-4/GMCSF-stimulated human U937 cells assessed as dendrite length at 100 nM after 48 hrs by light microscopy; type: functional
# Summary of the method: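 U937 cells at 1.1 × 10⁶ cells/mL were primed with 10 ng/mL PMA for 48 h in RPMI with 10% heat-inactivated serum. Adherent cells were then given 100 ng/mL IL-4 plus 100 ng/mL GM-CSF or 100 nM compound for 48 h. Dendrite length scored by light microscopy, from none to over 100 μm with a contact network.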
# [4] = tested on: U-937; experiment: Cytotoxicity against human U937 cells after 3 days by trypan blue exclusion assay; type: functional, cell-based; summary of the method: as §1
# [5] = species: Homo sapiens; experiment: Plasma concentration healthy human; type: ADME, organism-based; conditions: in vivo
# [6] = tested on: P19; experiment: Cytotoxicity against mouse P19 cells up to 20 uM after 3 days by trypan blue exclusion assay; type: functional, cell-based; summary of the method: as §1
# [7] = tested on: U-937; experiment: Cytotoxicity against human U937 cells up to 20 uM after 3 days by trypan blue exclusion assay; type: functional, cell-based; summary of the method: as §1
# [8] = tested on: SH-SY5Y; experiment: Cytotoxicity against human SH-SY5Y cells after 72 hrs by trypan blue exclusion assay; type: functional, cell-based
# Summary of the method: (§2)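 Cells were exposed for 72 h to the test agent at increasing concentrations from 10 nM to 20 μM, at 37 °C in humidified 5% CO2. Cells were scraped and resuspended in 0.25% w/v trypan blue in PBS, and dead cells were counted under a light microscope in a Malassez chamber. IC50 is the concentration giving 50% cytotoxicity. Values are mean ± SE of three independent experiments, each run in duplicate.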
# [9] = tested on: HCT-8; experiment: Cytotoxicity against human HCT8 cells after 72 hrs by trypan blue exclusion assay; type: functional, cell-based; summary of the method: as §2
# [10] = tested on: U-87MG ATCC; experiment: Cytotoxicity against human U87 cells after 72 hrs by trypan blue exclusion assay; type: functional, cell-based; summary of the method: as §2
# [11] = tested on: A549; experiment: Cytotoxicity against human A549 cells after 72 hrs by trypan blue exclusion assay; type: functional, cell-based; summary of the method: as §2
# [12] = tested on: SW-620; experiment: Cytotoxicity against human SW620 cells after 72 hrs by trypan blue exclusion assay; type: functional, cell-based; summary of the method: as §2
# [13] = tested on: SK-MEL-28; experiment: Cytotoxicity against human SK-MEL-28 cells after 72 hrs by trypan blue exclusion assay; type: functional, cell-based; summary of the method: as §2
# [14] = tested on: NB-4; experiment: Cytotoxicity against human NB4 cells after 72 hrs by trypan blue exclusion assay; type: functional, cell-based; summary of the method: as §2
# [15] = tested on: U-937; experiment: Cytotoxicity against human U937 cells after 72 hrs by trypan blue exclusion assay; type: functional, cell-based; summary of the method: as §2
# [16] = tested on: MCF7; experiment: Cytotoxicity against human MCF7 cells after 72 hrs by trypan blue exclusion assay; type: functional, cell-based; summary of the method: as §2
# [17] = tested on: N2a; experiment: Cytotoxicity against mouse Neuro2a cells after 72 hrs by trypan blue exclusion assay; type: functional, cell-based; summary of the method: as §2
# [18] = tested on: TS/A; experiment: Cytotoxicity against mouse TSA cells after 72 hrs by trypan blue exclusion assay; type: functional, cell-based; summary of the method: as §2
# [19] = tested on: SK-N-SH; experiment: Cytotoxicity against human SK-N-SH cells after 72 hrs by trypan blue exclusion assay; type: functional, cell-based; summary of the method: as §2
# [20] = tested on: B16-F10; experiment: Cytotoxicity against mouse B16F10 cells after 72 hrs by trypan blue exclusion assay; type: functional, cell-based; summary of the method: as §2
# [21] = tested on: KG-1; experiment: Cytotoxicity against human KG1 cells after 72 hrs by trypan blue exclusion assay; type: functional, cell-based; summary of the method: as §2
# [22] = tested on: P19; experiment: Cytotoxicity against mouse P19 cells after 72 hrs by trypan blue exclusion assay; type: functional, cell-based; summary of the method: as §2
# [23] = tested on: MCF7; experiment: Induction of human MCF7 cell differentiation assessed as milk fat accumulation in intracytoplasmic vesicle at 5 uM after 48 hrs by Bligh and Dyer method; type: functional, cell-based
# Summary of the method: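 MCF-7 cells (5 million) exposed to vehicle or compound for 48 h, washed three times in PBS. Lipids extracted by the Bligh and Dyer method and triglycerides quantified.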
# [24] = tested on: MCF7; experiment: Induction of human MCF7 cell differentiation assessed as lipid accumulation in intracytoplasmic vesicle at 5 uM after 48 hrs by oil red O staining-based light microscopy; type: functional
# Summary of the method: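 MCF-7 cells on glass coverslips treated with drug, fixed in 3.7% paraformaldehyde for 1 h at room temperature, and stained with oil red O in 60% isopropanol with hematoxylin counterstain. Dye extracted with isopropanol and read at 510 nm, with control subtracted and the value normalized to SYBR green DNA stain.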
# [25] = tested on: MCF7; experiment: Induction of human MCF7 cell differentiation assessed as stimulation of milk fat globulin expression at 5 uM after 48 hrs by immunocytochemistry; type: functional, cell-based
# [26] = Mus musculus, P19, 72 h, read-out: IC50
# [27] = Homo sapiens, U-937, 72 h, read-out: IC50
Structure (SMILES),"IC50 [1, 26]",Activity [2],Activity [3],"IC50 [4, 27]",IC50 ([1]; p19),IC50 ([4]; u-937),other results
CC[C@H](CC[C@@H](C)[C@H]1CC[C@H]2[C@@H]3C[C@@H](NCCc4c[nH]cn4)[C@@]4(O)C[C@@H](O)CC[C@]4(C)[C@H]3CC[C@]12C)C(C)C,2.5 µM,50 um,50 um,1.1 µM,–,–,–
NCCCCNCCCN [SPERMIDINE],–,inactive,inactive,–,Not Active,Not Active,–
NCCCCN [PUTRESCINE],–,inactive,inactive,–,Not Active,Not Active,–
CCCC(=O)O[C@H]1CC[C@]2(C)[C@H]3CC[C@]4(C)[C@@H]([C@H](C)CCCC(C)C)CC[C@H]4[C@@H]3C[C@@H]3O[C@@]32C1,–,inactive,inactive,–,Not Active,Not Active,–
C[C@]12CC[C@H]3[C@@H](C[C@@H](NCCc4c[nH]cn4)[C@@]4(O)C[C@@H](O)CC[C@]34C)[C@@H]1CC[C@@H]2O,7.3 µM,inactive,inactive,9.8 µM,–,–,–
CC(C)CCC[C@@H](C)[C@H]1CC[C@H]2[C@@H]3C[C@H]4O[C@]45C[C@@H](O)CC[C@]5(C)[C@H]3CC[C@]12C,–,inactive,inactive,–,Not Active,Not Active,concentration [5]: 1 nM
NCCCNCCCCNCCCN [SPERMINE],–,inactive,inactive,–,Not Active,Not Active,–
CC(C)CCC[C@@H](C)[C@H]1CC[C@H]2[C@@H]3C[C@@H](NCCCCNCCCN)[C@@]4(O)C[C@@H](O)CC[C@]4(C)[C@H]3CC[C@]12C,–,50 um,<5 um,–,Not Active,Not Active,Activity [6]: inactive; Activity [7]: inactive
CC(C)CCC[C@@H](C)[C@H]1CC[C@H]2C3=C[C@@H]4O[C@@]45C[C@@H](O)CC[C@]5(C)[C@H]3CC[C@]12C,–,inactive,inactive,–,Not Active,Not Active,–
CC(C)CCC[C@@H](C)[C@H]1CC[C@H]2[C@@H]3C[C@@H](NCCCNCCCCNCCCN)[C@@]4(O)C[C@@H](O)CC[C@]4(C)[C@H]3CC[C@]12C,–,10 um,<5 um,–,Not Active,Not Active,–
CC(C)CCC[C@@H](C)[C@H]1CC[C@H]2C3=C[C@@H](NCCCCNCCCN)[C@@]4(O)C[C@@H](O)CC[C@]4(C)[C@H]3CC[C@]12C,–,50 um,<5 um,–,Not Active,Not Active,–
CC(C)CCC[C@@H](C)[C@H]1CC[C@H]2[C@@H]3C[C@@H]4O[C@@]45C[C@@H](O)CC[C@]5(C)[C@H]3CC[C@]12C,–,inactive,inactive,–,Not Active,Not Active,concentration [5]: 1 nM
CC(C)CCC[C@@H](C)[C@H]1CC[C@H]2[C@@H]3C[C@@H](NCCCCN)[C@@]4(O)C[C@@H](O)CC[C@]4(C)[C@H]3CC[C@]12C,2.6 µM,10 um,5 um,2.1 µM,–,–,–
CC(C)CCC[C@@H](C)[C@H]1CC[C@H]2[C@@H]3C[C@@H](NCCCNCCCCN)[C@@]4(O)C[C@@H](O)CC[C@]4(C)[C@H]3CC[C@]12C,–,50 um,<5 um,–,Not Active,Not Active,–
C[C@]12CC[C@H]3[C@@H](C[C@@H]4O[C@@]45C[C@@H](O)CC[C@]35C)[C@@H]1CC[C@@H]2O,–,inactive,inactive,–,Not Active,Not Active,–
CC[C@H](CC[C@@H](C)[C@H]1CC[C@H]2[C@@H]3C[C@@H]4O[C@@]45C[C@@H](O)CC[C@]5(C)[C@H]3CC[C@]12C)C(C)C,–,inactive,inactive,–,Not Active,Not Active,–
CCCC(=O)O[C@H]1CC[C@]2(C)[C@H]3CC[C@]4(C)[C@@H]([C@H](C)CCCC(C)C)CC[C@H]4[C@@H]3C[C@@H](NCCc3c[nH]cn3)[C@@]2(O)C1,9.4 µM,inactive,inactive,8.2 µM,–,–,–
NCCc1c[nH]cn1 [HISTAMINE],–,inactive,inactive,–,Not Active,Not Active,–
CC(=O)O[C@H]1CC[C@]2(C)[C@H]3CC[C@]4(C)[C@@H]([C@H](C)CCCC(C)C)CC[C@H]4[C@@H]3C[C@@H](NCCc3c[nH]cn3)[C@@]2(O)C1,2.5 µM,50 um,50 um,0.9 µM,–,–,–
CC(C)CCC[C@@H](C)[C@H]1CC[C@H]2C3=C[C@@H](NCCCNCCCCNCCCN)[C@@]4(O)C[C@@H](O)CC[C@]4(C)[C@H]3CC[C@]12C,–,10 um,<5 um,–,Not Active,Not Active,–
CC(C)CCC[C@@H](C)[C@H]1CC[C@H]2[C@@H]3C[C@@H](n4cnc(CCN)c4)[C@@]4(O)C[C@@H](O)CC[C@]4(C)[C@H]3CC[C@]12C,8.9 µM,<5 um,<5 um,7.7 µM,–,–,Activity [8]: inactive; Activity [9]: inactive; Activity [10]: inactive; Activity [11]: inactive; Activity [12]: inactive; Activity [13]: inactive; Activity [14]: inactive; Activity [15]: inactive; Activity [16]: inactive; Activity [17]: inactive; Activity [18]: inactive; Activity [19]: inactive; Activity [20]: inactive; Activity [21]: inactive; Activity [22]: inactive
CC/C(=C(\c1ccccc1)c1ccc(OCCN(C)C)cc1)c1ccccc1,–,–,–,–,–,–,Activity [23]: Active; Activity [24]: Active; Activity [25]: Active
CC(C)CCC[C@@H](C)[C@H]1CC[C@H]2C3=C[C@@H](NCCCCN)[C@@]4(O)C[C@@H](O)CC[C@]4(C)[C@H]3CC[C@]12C,2.8 µM,50 um,5 um,2.6 µM,–,–,–
CC(=O)O[C@H]1CC[C@]2(C)[C@H]3CC[C@]4(C)[C@@H]([C@H](C)CCCC(C)C)CC[C@H]4[C@@H]3C[C@@H]3O[C@@]32C1,–,inactive,inactive,–,Not Active,Not Active,–
CC(C)CCC[C@@H](C)[C@H]1CC[C@H]2[C@@H]3CC=C4C[C@@H](O)CC[C@]4(C)[C@H]3CC[C@]12C [CHOLESTEROL],–,inactive,inactive,–,Not Active,Not Active,–
CC(C)CCC[C@@H](C)[C@H]1CC[C@H]2C3=C[C@@H](NCCc4c[nH]cn4)[C@@]4(O)C[C@@H](O)CC[C@]4(C)[C@H]3CC[C@]12C,5.3 µM,5 um,<5 um,7.6 µM,–,–,–
